Data on four molecules can be found in ChEMBL document CHEMBL1141839, “Antifungal jujubogenin saponins from Colubrina retusa” (1999).

For assay [1], the system named is Candida albicans. Nature of the assay: Antifungal activity against Candida albicans at 2 ug/mL after 24 hrs. The assay is classed as functional, organism-based. In short, it runs like this: (§1)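 Modified NCCLS broth microdilution in 96-well format. C. albicans grown in SDB to the desired density and seeded into wells. Pure compounds tested at final 50, 10 and 2 μg/mL. Incubated 24 h at 37 °C, with growth scored at each level. MIC is the lowest tested concentration with no growth. Amphotericin B served as positive control.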

The subject of assay [2] is Cryptococcus neoformans. The assay is described as follows: Antifungal activity against Cryptococcus neoformans at 2 ug/mL after 48 hrs. In kind it is functional, organism-based. In short, it runs like this:
(§2)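 C. neoformans grown in Mycophil broth to the desired density, then seeded into 96-well plates (modified NCCLS microdilution). Pure compounds added at final 50, 10 and 2 μg/mL. Incubation 48 h, 30 °C, with growth assessed per concentration. MIC is the lowest tested level showing no growth. Amphotericin B positive control.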

Assay [3] relates to Aspergillus fumigatus. Nature of the assay: Antifungal activity against Aspergillus fumigatus at 2 ug/mL after 48 hrs. In kind it is functional, organism-based. In short, it runs like this: (§3)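 A. fumigatus spores gently scraped from fungal growth and used as inoculum in a 96-well adaptation of the NCCLS protocol. Pure compounds at final 50, 10 and 2 μg/mL. Incubated 48 h at 30 °C, with growth read at each concentration. MIC is the lowest tested concentration without growth. Amphotericin B positive control.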

For assay [4], the system named is Candida albicans. The assay is described as follows: Antifungal activity against Candida albicans after 24 hrs. The assay is classed as functional. In short, it runs like this: as §1
The test system of assay [5] is Aspergillus fumigatus. Nature of the assay: Antifungal activity against Aspergillus fumigatus after 48 hrs. The assay is classed as functional. Summed up: as §3
The test system of assay [6] is Cryptococcus neoformans. The assay is described as follows: Antifungal activity against Cryptococcus neoformans after 48 hrs. The assay is classed as functional. Summed up: as §2

Molecules are shown by their SMILES. Values after ≈ are worked out from the molar mass of the structure shown. Active and inactive are the calls of the source. The calls are words filed in the database; no cut-off is given here. Bounds are passed on as bounds.

For `C[C@@H]1[C@H](O)[C@@H](C)/C=C/C=C/C=C/C=C/C=C/C=C/C=C/[C@H](O[C@@H]2O[C@H](C)[C@@H](O)[C@H](N)[C@@H]2O)C[C@@H]2O[C@](O)(C[C@@H](O)C[C@@H](O)[C@H](O)CC[C@@H](O)C[C@@H](O)CC(=O)O[C@H]1C)C[C@H](O)[C@H]2C(=O)O`, the outcome in assay [1], in assay [2] and in assay [3] was Active.
Regarding `CC(C)=C[C@H]1C[C@](C)(O)[C@@H]2[C@H]3CC[C@@H]4[C@@]5(C)CC[C@H](O[C@@H]6OC[C@H](O)[C@H](O[C@@H]7O[C@H](CO)[C@@H](O)[C@H](O)[C@H]7O)[C@H]6O[C@@H]6O[C@@H](COC(=O)CC(=O)O)[C@H](O)[C@H]6O)C(C)(C)[C@@H]5CC[C@@]4(C)[C@@]34CO[C@@]2(C4)O1`, the result in assay [4], in assay [5] and in assay [6] was inactive.
Broadly, the MIC is the lowest concentration found to suppress growth. With `CC(C)=C[C@H]1C[C@](C)(O)[C@@H]2[C@H]3CC[C@@H]4[C@@]5(C)CC[C@H](O[C@@H]6OC[C@H](O)[C@H](O[C@@H]7O[C@H](CO)[C@@H](O)[C@H](O)[C@H]7O)[C@H]6O[C@@H]6O[C@@H](CO)[C@H](O)[C@H]6O)C(C)(C)[C@@H]5CC[C@@]4(C)[C@@]34CO[C@@]2(C4)O1`, the MIC in assay [4], in assay [5] and in assay [6] was 50 µg/mL (≈ 55.6 µM) in each case.
Turning to `CC(C)=C[C@H]1C[C@](C)(O)[C@@H]2[C@H]3CC[C@@H]4[C@@]5(C)CC[C@H](O[C@@H]6OC[C@H](O)[C@H](O[C@@H]7O[C@H](CO)[C@@H](O)[C@H](O)[C@H]7OC(=O)/C=C/c7ccc(O)cc7)[C@H]6O[C@@H]6O[C@@H](CO)[C@H](O)[C@H]6O)C(C)(C)[C@@H]5CC[C@@]4(C)[C@@]34CO[C@@]2(C4)O1`, the MIC in assay [4] was greater than 50 µg/mL; in assay [5], greater than 50 µg/mL; in assay [6], 50 µg/mL (≈ 47.8 µM).
